Assay results reported in PMC7547831 (Acta Pharmaceutica Sinica. B, 2020).
Like-named read-outs stand apart in the source and are kept apart here.

Columns and labels:
[1] = LHQW components in human plasma after repeated oral dosing; format: in vivo; details: after repeated oral administration of LHQW capsule, semi-quantitative
ACE2 [2] = target: T1, ACE2 (Homo sapiens, UniProt Q9BYF1); assay: Test of ACE2 inhibitory activity; format: biochemical
Method in brief: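 ACE2 inhibition was measured with a commercial inhibitor screening kit following the supplier's instructions. Each data point was run in duplicate and reported as the mean value. IC50 came from nonlinear curve fitting.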
Target sequence in this assay (Q9BYF1 18-805): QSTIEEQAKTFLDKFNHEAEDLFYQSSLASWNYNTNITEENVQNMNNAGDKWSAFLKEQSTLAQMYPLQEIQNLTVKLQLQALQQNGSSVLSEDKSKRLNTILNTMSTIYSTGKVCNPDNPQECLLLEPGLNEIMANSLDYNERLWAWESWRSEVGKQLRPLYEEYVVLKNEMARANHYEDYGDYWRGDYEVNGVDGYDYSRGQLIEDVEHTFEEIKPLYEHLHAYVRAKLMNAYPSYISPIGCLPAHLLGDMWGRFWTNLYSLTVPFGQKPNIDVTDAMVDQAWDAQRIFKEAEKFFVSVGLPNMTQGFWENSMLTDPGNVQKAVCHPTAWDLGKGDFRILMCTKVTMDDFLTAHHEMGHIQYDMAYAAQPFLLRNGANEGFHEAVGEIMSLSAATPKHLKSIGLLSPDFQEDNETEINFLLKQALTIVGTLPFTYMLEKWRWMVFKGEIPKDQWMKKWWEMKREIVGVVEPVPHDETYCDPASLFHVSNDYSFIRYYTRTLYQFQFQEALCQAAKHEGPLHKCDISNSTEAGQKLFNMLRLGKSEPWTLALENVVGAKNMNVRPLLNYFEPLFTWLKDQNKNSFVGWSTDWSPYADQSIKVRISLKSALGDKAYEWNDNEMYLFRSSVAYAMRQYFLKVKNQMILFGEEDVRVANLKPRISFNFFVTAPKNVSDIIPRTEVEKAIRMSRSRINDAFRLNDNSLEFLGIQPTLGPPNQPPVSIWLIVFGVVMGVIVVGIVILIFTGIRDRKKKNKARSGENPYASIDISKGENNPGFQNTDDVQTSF

ACE2 [3] = target: T1, ACE2; assay: SPR analysis of affinity to ACE2 recombinant protein; format: binding; details: for Rmax: SPR fit; for χ^2: SPR fit quality; for Kd: SPR, steady-state affinity model (1:1), 0.024 to 50 μmol/L
Target sequence in this assay (Q9BYF1 18-740): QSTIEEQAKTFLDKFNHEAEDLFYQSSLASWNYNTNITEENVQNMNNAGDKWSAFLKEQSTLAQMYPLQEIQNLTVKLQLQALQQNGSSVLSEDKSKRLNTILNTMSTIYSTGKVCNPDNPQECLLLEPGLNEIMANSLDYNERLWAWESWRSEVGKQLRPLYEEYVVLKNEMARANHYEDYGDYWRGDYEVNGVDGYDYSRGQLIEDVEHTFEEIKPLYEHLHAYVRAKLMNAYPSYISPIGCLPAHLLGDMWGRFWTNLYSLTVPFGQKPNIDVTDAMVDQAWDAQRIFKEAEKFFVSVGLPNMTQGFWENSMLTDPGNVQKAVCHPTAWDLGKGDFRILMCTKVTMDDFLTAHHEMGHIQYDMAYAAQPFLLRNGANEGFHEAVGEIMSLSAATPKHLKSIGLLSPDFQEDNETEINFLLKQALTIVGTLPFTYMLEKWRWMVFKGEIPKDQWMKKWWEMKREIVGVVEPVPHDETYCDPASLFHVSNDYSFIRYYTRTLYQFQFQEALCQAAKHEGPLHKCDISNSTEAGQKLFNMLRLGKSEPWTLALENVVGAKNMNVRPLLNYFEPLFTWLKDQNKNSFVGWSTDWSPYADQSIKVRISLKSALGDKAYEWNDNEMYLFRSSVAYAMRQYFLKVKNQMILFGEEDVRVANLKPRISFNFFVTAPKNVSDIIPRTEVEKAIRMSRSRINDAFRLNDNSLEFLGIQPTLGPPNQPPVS

ACE2 [4] = target: T1, ACE2; assay: Comprehensive 2D ACE2 column/C18 column/TOFMS biochromatography screening; format: binding; details: urine sample, LHQW extract or standard
Method in brief: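 Stationary phase: His-tagged recombinant human ACE2 immobilised on MPTS/GMBS-modified silica, confirmed by pronase digestion and anti-ACE2 immunoblot. First dimension was the ACE2 column (10 × 2.0 mm, 5 μm) in 10 mmol/L ammonium acetate at 0.2 mL/min. Retained fractions went by alternating 10-port valve loops to a C18 column (0.1% formic acid/acetonitrile gradient, 0.4 mL/min) and then TOFMS.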
Target sequence in this assay (Q9BYF1 18-740): as above

Compound | Human in vivo exposure (in words) [1] | ACE2 inhibitory effect (in words) (ACE2 [2]; ACE2 Inhibitor Screening Kit) | Rmax (ACE2 [3]) | χ^2 (ACE2 [3]) | Retention on ACE2 biochromatography column (potential ACE2 binding) (ACE2 [4]) | also measured
C=CC1CNC(=S)O1 (racemic) [(R,S)-goitrin] | higher human exposure |  |  |  |  | 
O=C1c2cccc(O)c2C(=O)c2c(O)cc(CO)cc21 [Aloe-emodin (216), Aloe-emodin] |  | no inhibitory effect | 16.120 RU | 7.720 |  | ACE2 binding ability by SPR (in words) (ACE2 [3]): could also exhibit ACE2 binding activity
N#C[C@H](O[C@@H]1O[C@H](CO[C@@H]2O[C@H](CO)[C@@H](O)[C@H](O)[C@H]2O)[C@@H](O)[C@H](O)[C@H]1O)c1ccccc1 [Amygdalin (33), Amygdalin] |  |  | 6.856 RU | 0.462 | potential ACE2 binding activity | 
Cc1cc(O[C@@H]2OC(CO)[C@@H](O)C(O)C2O)c2c(c1)C(=O)c1cc(O)cc(O)c1C2=O (stereo partly drawn) [Emodin 8-O-β-D-glucoside (195), Emodin 8-O-β-D-glucoside] |  |  | 16.930 RU | 3.190 |  | IC50 (ACE2 [2]; read-out: IC50 of ACE2 inhibition, ACE2 Inhibitor Screening Kit): 22.5 µM; ACE2 binding ability by SPR (in words) (ACE2 [3]): could also exhibit ACE2 binding activity; Kd (ACE2 [3]): 21.3 µM
C[C@@H]1O[C@@H](OC[C@H]2O[C@@H](OCCc3ccc(O)c(O)c3)[C@H](O)[C@@H](O)[C@@H]2OC(=O)/C=C/c2ccc(O)c(O)c2)[C@H](O)[C@H](O)[C@H]1O [Forsythoside A (128), Forsythoside A] | low in vivo exposure | have ACE2 inhibitory effects | 21.490 RU | 5.280 | potential ACE2 binding activity | Kd (ACE2 [3]): 15.8 µM
C[C@@H]1O[C@@H](OC[C@H]2O[C@@H](OCCc3ccc(O)c(O)c3)[C@H](O)[C@@H](OC(=O)/C=C/c3ccc(O)c(O)c3)[C@@H]2O)[C@H](O)[C@H](O)[C@H]1O [Forsythoside I (104), Forsythoside I] | low in vivo exposure | have ACE2 inhibitory effects | 19.020 RU | 1.910 | potential ACE2 binding activity | Kd (ACE2 [3]): 18.7 µM
CC1(C)[C@@H](O[C@H]2O[C@H](C(=O)O)[C@@H](O)[C@H](O)[C@H]2O[C@@H]2O[C@H](C(=O)O)[C@@H](O)[C@H](O)[C@H]2O)CC[C@]2(C)[C@H]3C(=O)C=C4[C@@H]5C[C@@](C)(C(=O)O)CC[C@]5(C)CC[C@@]4(C)[C@]3(C)CC[C@@H]12 [Glycyrrhizin (222), Glycyrrhizin] | high in vivo exposure concentrations |  | 9.614 RU | 0.321 | potential ACE2 binding activity | ACE2 inhibitory effect (in words) (ACE2 [2]; ACE2 Inhibitor Screening Kit, listed as Glycyrrhizin): poor inhibitory effect; ACE2 inhibitory effect (in words) (ACE2 [2]; ACE2 Inhibitor Screening Kit, listed as glycyrrhizin): did not show significant peptidase inhibitory effects
CC(C)C[C@H](N[C@@H](Cc1cncn1Cc1cc(Cl)cc(Cl)c1)C(=O)O)C(=O)O [MLN-4760, reference compound] |  |  |  |  | significant retention | IC50 (ACE2 [2]): 0.063 µM
O=C(/C=C/c1ccc(O)c(O)c1)O[C@@H]1C[C@@](O)(C(=O)O)C[C@@H](O)[C@@H]1O [Neochlorogenic acid (19), Neochlorogenic acid] |  |  | 6.894 RU | 1.260 |  | Kd (ACE2 [3]): 7.88 µM
COc1cc(O)c2c(c1)C(=O)c1cc(C)cc(O)c1C2=O [Physcion (230), Physcion] |  |  | 18.390 RU | 1.630 |  | ACE2 binding ability by SPR (in words) (ACE2 [3]): could also exhibit ACE2 binding activity
N#C[C@H](O[C@@H]1O[C@H](CO)[C@@H](O)[C@H](O)[C@H]1O)c1ccccc1 [Prunasin (37), Prunasin] |  | did not show significant peptidase inhibitory effects | 3.814 RU | 0.244 | potential ACE2 binding activity | 
O=c1c(O)c(-c2ccc(O)c(O)c2)oc2cc(O)cc(O)c12 [Quercetin (190), Quercetin] |  |  | 12.780 RU | 1.580 |  | ACE2 binding ability by SPR (in words) (ACE2 [3]): certain binding ability with ACE2
O=C(O)c1cc(O)c2c(c1)C(=O)c1cccc(O)c1C2=O [Rhein (226), Rhein] |  | best ACE2 inhibitory effect | 13.200 RU | 0.669 | potential ACE2 binding activity | IC50 (ACE2 [2]): 18.3 µM; Human in vivo exposure (in words) ([1]; listed as Rhein): high exposure in human serum; Human in vivo exposure (in words) ([1]; listed as rhein): relatively high
C[C@@H]1O[C@@H](OC[C@H]2O[C@@H](Oc3c(-c4ccc(O)c(O)c4)oc4cc(O)cc(O)c4c3=O)[C@H](O)[C@@H](O)[C@@H]2O)[C@H](O)[C@H](O)[C@H]1O [Rutin (124), Rutin] |  |  | 12.770 RU | 1.290 | potential ACE2 binding activity | ACE2 binding ability by SPR (in words) (ACE2 [3]): certain binding ability with ACE2
CN[C@@H](C)[C@H](O)c1ccccc1 [ephedrine] | higher human exposure |  |  |  |  | 
C[C@@H]1O[C@@H](OC[C@H]2O[C@@H](OCCc3ccc(O)c(O)c3)[C@H](O)[C@@H](O)[C@@H]2O)[C@H](O)[C@H](O)[C@H]1O [forsythoside E] |  | no ACE2 inhibitory activities |  |  |  | 
CN[C@@H](C)[C@@H](O)c1ccccc1 [pseudoephedrine] | higher human exposure |  |  |  |  | 
C[C@@H]1O[C@@H](Oc2c(-c3ccc(O)c(O)c3)oc3cc(O)cc(O)c3c2=O)[C@H](O)[C@H](O)[C@H]1O [quercitrin] | higher human exposure |  |  |  |  | 
OC[C@H]1O[C@@H](OCCc2ccc(O)cc2)[C@H](O)[C@@H](O)[C@@H]1O [salidroside] | higher human exposure |  |  |  |  | 
Forsythoside B [Forsythoside B (125)] |  | have ACE2 inhibitory effects | 10.620 RU | 0.328 |  | ACE2 binding ability by SPR (in words) (ACE2 [3]): low binding activity
forsythin |  | no ACE2 inhibitory activities |  |  |  | 
